Screens (PubChem)
Compounds with a hit are over-represented: about 1.9% of the library has one in this group of screens.
PP1 inh: PP1-alpha (human) inhibition in PP5 counter-screen; P62136; purified PP1alpha, OMFP fluorescence; inhibition, % at 6.7 µM; 320,000 tested, 0.9% active; AID 2235;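 active = inhibition above the mean inhibition of all tested compounds plus 3 SD, computed separately for each screening campaign, cut at about 15% in these data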
HIF activator: HIF pathway transcriptional activation; activation, % at 7.5 µM (by protocol); U2OS HRE-luciferase reporter, luminescence; normalized: DMSO 0%, desferrioxamine 100%; 300,000 tested, 0.32% active;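 active = mean activation of at least 10% of the iron chelator positive control signal, with at least half of replicates also reaching 10%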
DNA FID counter-1: counter-screen for HCV NS3 helicase inhibitors: DNA intercalator displacement; DNA fluorescent intercalator displacement, fluorescence; inhibition, % at 7.9 µM; 290,000 tested, 0.17% active; AID 1845;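 also: higher means more ethidium bromide displaced from hairpin DNA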
HCV NS3 hel inh: HCV NS3 helicase inhibition | NS3 helicase DNA unwinding, Cy5 molecular beacon fluorescence | inhibition, % at 10.9 µM | 290,000 tested, 0.56% active | AID 1800;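 active = inhibition above the mean of all tested compounds plus 3 SD, set per campaign, cut at about 35% in these data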
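Assay system – hepatitis C virus NS3 helicase domain fragment enzyme · Buffer or medium – MOPS pH 6.5, MgCl2, DTT, Tween20, BSA · Reagent – Cy5/quencher beacon DNA duplex and ATP to start · Compound – single 10.9 µM dose · Timing – 1 h at 25 °C · Technique – Cy5 beacon fluorescence read at start and 1 h · Measure – % inhibition of unwinding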
PP5 primary: inhibitors of human protein phosphatase 5 (PP5) | P53041 | purified PP5c, OMFP substrate fluorescence | inhibition, % at 6.7 µM | 320,000 tested, 0.18% active | AID 1987;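 active = inhibition above the campaign's mean inhibition across all tested compounds plus 3 SD, cut at about 9.5% in these data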
Target sequence (P53041 whole entry, looked up): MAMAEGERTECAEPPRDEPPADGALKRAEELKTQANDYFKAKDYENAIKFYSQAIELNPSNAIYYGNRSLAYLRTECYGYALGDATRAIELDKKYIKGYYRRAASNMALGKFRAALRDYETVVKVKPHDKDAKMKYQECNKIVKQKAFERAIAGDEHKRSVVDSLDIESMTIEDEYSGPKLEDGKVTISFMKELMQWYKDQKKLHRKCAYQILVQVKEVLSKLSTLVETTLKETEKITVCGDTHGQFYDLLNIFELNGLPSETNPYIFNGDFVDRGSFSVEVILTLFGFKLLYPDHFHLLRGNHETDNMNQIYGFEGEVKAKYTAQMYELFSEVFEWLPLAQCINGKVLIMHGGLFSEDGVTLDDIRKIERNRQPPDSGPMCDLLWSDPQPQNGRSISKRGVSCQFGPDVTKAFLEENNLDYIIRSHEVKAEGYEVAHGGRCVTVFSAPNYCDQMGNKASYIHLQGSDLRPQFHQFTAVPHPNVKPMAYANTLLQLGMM
NS3 helicase cf: HCV NS3 helicase inhibition, confirmation assay. NS3 helicase DNA unwinding, Cy5 molecular beacon fluorescence. AID 1943. inhibition, % at 10.9 µM. 1,600 tested, 31% active. shares compounds with HCV NS3 hel inh;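 active = inhibition above the mean of all tested compounds plus 3 SD, cutoff set per campaign, cut at about 36% in these data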
DNA FID counter-2: counter-screen for HCV NS3 helicase inhibitors: DNA intercalator displacement; DNA fluorescent intercalator displacement, fluorescence; shares compounds with HCV NS3 hel inh; inhibition, % at 7.9 µM; 1,600 tested, 4% active;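 also: higher means more displacement of ethidium bromide from the DNA hairpin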
Large screens that a line does not name were inactive (follow-up assays come after a bar, where shown). Rule as the data show it, unless noted: active = inhibition above about 37%; inactive = the rest.

Cc1ccc(NC(=O)CSc2sc3c(O)cc(=O)[nH]c3c2C#N)c(F)c1	HCV NS3 hel inh 36 | NS3 helicase cf inactive | DNA FID counter-2 inactive
COc1ccc(Cc2nnc(NC(=O)c3ccc(F)cc3)s2)cc1OC	HCV NS3 hel inh 47 | NS3 helicase cf inactive | DNA FID counter-2 inactive
O=C(N/N=C/c1cccc(O)c1)c1ccc(NC(=O)C2CCCCC2)cc1	none (no result: PP1 inh, PP5 primary)
COc1ccccc1N1CCN(/N=C/c2ccc(O)c(O)c2)CC1	HCV NS3 hel inh 37 | NS3 helicase cf inactive | DNA FID counter-2 inactive
CSc1ccccc1C(=O)N1CCN(S(=O)(=O)c2sc(C(=O)O)c(C)c2C(=O)O)CC1	none (no result: HIF activator, DNA FID counter-1, HCV NS3 hel inh)
Cc1nn(Cc2ccc(Cl)cc2)c(C)c1NC(=O)c1noc2c1CCc1ccccc1-2	HCV NS3 hel inh 57 | NS3 helicase cf inactive | DNA FID counter-2 inactive
Cc1ccc(NC(=O)CN(C)C(=O)CSc2nnc(C(F)(F)F)n2C)cc1	none
Cc1c(/C=N\NC(=O)C2COc3ccccc3O2)c2ccccc2n1C (stereo not given)	none
COC(=O)C1=NN(C(=O)c2ccc(Cl)cc2)C(O)(c2ccccc2)C1 (stereo not given)	HCV NS3 hel inh 44 (no result: HIF activator) | NS3 helicase cf inactive | DNA FID counter-2 inactive
CCN1CNC(=S)N(CCc2ccccc2)C1	none
O=C(Nc1ccc(Br)cc1)c1cccc(-n2cnnn2)c1	none
N#Cc1c(N2C(=O)Nc3ccccc3N2O)sc2c1CCCCCC2	HCV NS3 hel inh 42 | NS3 helicase cf 54 | DNA FID counter-2 inactive
OC(CNC1Cc2ccccc2C1)COc1ccc(F)cc1 (stereo not given)	HCV NS3 hel inh 37 | NS3 helicase cf inactive | DNA FID counter-2 inactive
COc1cnc(-c2ccccc2)nc1Oc1ccccc1C	none
Cc1ccc(-c2csc(NC(=O)c3ccccc3Cl)c2C(=O)O)cc1	HCV NS3 hel inh 39 | NS3 helicase cf 77 | DNA FID counter-2 inactive
CCC(=O)C1CCCN(C(=O)c2ccc(OC3CCN(C(=O)c4cccnc4)CC3)cc2)C1 (stereo not given)	none
CCCc1nc2c(=O)n(C)c(=O)nc-2n(C)n1	none (no result: PP1 inh, HIF activator, PP5 primary)
O=c1ccc2[n+]([O-])c3ccc(O)cc3oc-2c1	HCV NS3 hel inh 37 (no result: PP1 inh, PP5 primary) | NS3 helicase cf inactive | DNA FID counter-2 inactive
CC(C(=O)O)N1C(=O)C2C3CC(C2C1=O)C1C(c2ccccc2)c2sc(=O)[nH]c2SC31 (stereo not given)	HCV NS3 hel inh 75 | NS3 helicase cf inactive | DNA FID counter-2 inactive
CCN1C(=O)/C(=C\c2cn(CCC#N)nc2-c2ccc(F)cc2)SC1=S	none
COc1ccc([N+](=O)[O-])cc1NC(=S)NC(C)=O	none
COc1ccc(NC(=O)CN2CCOCC2)cc1	none
NS(=O)(=O)c1ccc(CCNC(=O)c2cc3ccccc3s2)cc1	HCV NS3 hel inh 51 | NS3 helicase cf inactive | DNA FID counter-2 inactive
Cc1cc(-c2csc(NC(=O)c3ccc(S(=O)(=O)N(C)C)cc3)n2)c(C)n1-c1ccccc1	HCV NS3 hel inh 66 | NS3 helicase cf inactive | DNA FID counter-2 inactive
COc1ccc(OC)c(NC(=O)CN2C(=O)C3(OCCCO3)c3ccccc32)c1	HCV NS3 hel inh 54 | NS3 helicase cf inactive | DNA FID counter-2 inactive
Cc1c(CC(=O)O)c(=O)oc2cc(OCc3ccc(F)cc3Cl)ccc12	HCV NS3 hel inh 48 | NS3 helicase cf 51 | DNA FID counter-2 inactive
O=C(O)CC(c1cccc2ccccc12)N1Cc2ccccc2C1=O (stereo not given)	none
COc1ccccc1-c1ccc(/C=C2\C=CC(=O)O2)o1	HCV NS3 hel inh 37 | NS3 helicase cf inactive | DNA FID counter-2 inactive
Cc1ccc(/C=C2\Oc3cc(OCC(=O)NN)ccc3C2=O)o1	HCV NS3 hel inh 39 (no result: PP1 inh, PP5 primary) | NS3 helicase cf inactive | DNA FID counter-2 inactive
Cc1ccc(N2CC(C(=O)Nc3ccc(N4CCOCC4)cc3)CC2=O)cc1C (stereo not given)	HCV NS3 hel inh 39 | NS3 helicase cf inactive | DNA FID counter-2 inactive
Oc1ccc(-c2csc(Nc3cccc4ccccc34)n2)cc1O	HCV NS3 hel inh 42 | NS3 helicase cf inactive | DNA FID counter-2 inactive
COc1cc(NC(=O)c2cccc(Br)c2)nc(OC)n1	none
CC(Nc1cccc2ccccc12)C(=O)N/N=C/c1ccc([N+](=O)[O-])cc1 (stereo not given)	none
CCCCOc1ccc(N2C(=O)CC(N(O)c3ccccc3)C2=O)cc1 (stereo not given)	HCV NS3 hel inh 37 | NS3 helicase cf inactive | DNA FID counter-2 inactive
Cc1cc(/C=C2\C(=N)N3N=C(C(C)C)SC3=NC2=O)c(C)n1-c1ccccc1	HCV NS3 hel inh 51 | NS3 helicase cf inactive | DNA FID counter-2 inactive
O=C(Nc1nnc(C2=COCCO2)o1)c1cccc(Br)c1	HCV NS3 hel inh 39 | NS3 helicase cf inactive | DNA FID counter-2 inactive
O=C(CN1c2ccccc2Sc2ccccc21)NNC(=S)Nc1ccc(Cl)cc1	none
COc1ccc(OCCCC(=O)Nc2cc(S(=O)(=O)N3CCCCC3)ccc2C)cc1	none (no result: HIF activator, DNA FID counter-1, HCV NS3 hel inh)
O=C(CSCC(=O)N1CCCCC1)Nc1nc(-c2ccc(Cl)s2)cs1	none
COc1ccc(C(=O)CC(=O)C(=O)Nc2ccc(OC)c(Cl)c2)cc1	none
CCCCN(C(C)=O)C1CC(=O)N(c2ccc(OCCC)cc2)C1=O (stereo not given)	none
CC(=O)Nc1ccc(S(=O)(=O)N2CCN(c3ccc([N+](=O)[O-])cc3)CC2)cc1	none (no result: PP1 inh, PP5 primary)
O=C(O)/C=C/c1ccc2c(-c3ccccc3)onc2c1	HCV NS3 hel inh 54 | NS3 helicase cf inactive | DNA FID counter-2 inactive
Cc1cccc(C(=O)Nc2scc(-c3ccc(Br)cc3)c2C(=O)O)c1	none (no result: DNA FID counter-1, HCV NS3 hel inh)
O=C(COC(=O)Cc1ccsc1)Nc1ccc(Cl)cn1	none (no result: HIF activator, DNA FID counter-1, HCV NS3 hel inh)
CCC(=O)N1CCc2cc(S(=O)(=O)NC(Cc3ccccc3)C(=O)O)ccc21 (stereo not given)	none
CCOc1ccc2c(c1)C(NC(C)=O)C(=O)N2CCN1CCOCC1 (stereo not given)	none (no result: PP1 inh, PP5 primary)
O=C(COc1ccc(-c2ccccc2)cc1)N/N=C/c1cc(O)ccc1Br	HCV NS3 hel inh 37 | NS3 helicase cf inactive | DNA FID counter-2 inactive
Cc1ccc(NS(=O)(=O)c2cc([N+](=O)[O-])ccc2NNC(=S)Nc2cc(C)ccc2C)c(C)c1	none
O=C(Nc1ncc(Br)s1)C(Cc1ccccc1)n1cccc1 (stereo not given)	HCV NS3 hel inh 44 | NS3 helicase cf inactive | DNA FID counter-2 inactive
Cc1ccc(C(=O)N/C(=C/c2ccc(-c3cccc([N+](=O)[O-])c3)o2)C(=O)NC(C)C)cc1	none
Cc1ccc(-c2csc(/C(C#N)=C(\O)CN3CCN(C(=O)c4ccco4)CC3)n2)cc1	HCV NS3 hel inh 37 | NS3 helicase cf 42 | DNA FID counter-2 inactive
N#Cc1c(-c2cccs2)nc(SCc2ccc(Cl)cc2)[nH]c1=O	HCV NS3 hel inh 48 (no result: PP1 inh, PP5 primary) | NS3 helicase cf 60 | DNA FID counter-2 inactive
Cc1ccc(-c2nn3c(C)nnc3s2)cc1NC(=O)c1ccc(-c2cccc(Cl)c2)o1	HCV NS3 hel inh 60 (no result: PP1 inh, PP5 primary) | NS3 helicase cf inactive | DNA FID counter-2 inactive
